Sampled rows, rich in hits. Any-hit rate of the full collection: about 2.3%.
TRPC4 potent – positive allosteric modulators of TRPC4, primary screen, cell-based, mouse TRPC4beta, HEK293 mu-opioid, Fluo-4 calcium. 310,000 compounds, 0.42% hits. DAMGO EC20, Fluo-4 Ca2+ flux; stronger effect = higher value. Short transient receptor potential channel 4 (Mus musculus), Q9QUQ5. B-score at 10 µM;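 active = B-score of calcium response area above 5 SD of library B-scores, with initial fluorescence ratio within 5 SD of library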
TRPC4 block – inhibitors of mouse TRPC4 channel, primary screen, Fluo4 calcium, HEK293 TRPC4beta/mu-opioid cells. B-score at 10 µM. 300,000 compounds, 0.39% hits. Short transient receptor potential channel 4 (Mus musculus), Q9QUQ5. DAMGO-evoked Fluo4 calcium flux; stronger effect = lower value;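 active = B-score over 3 SD under the library average, no early fluorescence shift, positive overall ratio signal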
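Assay system: HEK293 cells with stable TRPC4beta plus mu-opioid receptor expression; Probe or stimulus: DAMGO in two steps, submaximal then maximal; Dosing: single-point compound dosing; Measured by: Fluo4 calcium-dye fluorescence, kinetic read; Read-out basis: B score from integrated Fluo4 fluorescence ratio.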
TRPC6 inh – mouse TRPC6 channel inhibitors, primary screen, cell-based, HEK293, membrane potential dye; 310,000 compounds, 1.1% hits; Short transient receptor potential channel 6 (Mus musculus), Q61143; B-score at 10 µM; AID 2553, 2010; ACh-evoked depolarization; stronger effect = lower value;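 active = B-score under library mean minus 3 SD, initial fluorescence not abnormally high, positive integrated signal ratio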;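 note: B-score derived from integrated fluorescence ratio over the kinetic read; more negative B-score means stronger inhibition of depolarization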
Target sequence (Q61143 whole entry, looked up): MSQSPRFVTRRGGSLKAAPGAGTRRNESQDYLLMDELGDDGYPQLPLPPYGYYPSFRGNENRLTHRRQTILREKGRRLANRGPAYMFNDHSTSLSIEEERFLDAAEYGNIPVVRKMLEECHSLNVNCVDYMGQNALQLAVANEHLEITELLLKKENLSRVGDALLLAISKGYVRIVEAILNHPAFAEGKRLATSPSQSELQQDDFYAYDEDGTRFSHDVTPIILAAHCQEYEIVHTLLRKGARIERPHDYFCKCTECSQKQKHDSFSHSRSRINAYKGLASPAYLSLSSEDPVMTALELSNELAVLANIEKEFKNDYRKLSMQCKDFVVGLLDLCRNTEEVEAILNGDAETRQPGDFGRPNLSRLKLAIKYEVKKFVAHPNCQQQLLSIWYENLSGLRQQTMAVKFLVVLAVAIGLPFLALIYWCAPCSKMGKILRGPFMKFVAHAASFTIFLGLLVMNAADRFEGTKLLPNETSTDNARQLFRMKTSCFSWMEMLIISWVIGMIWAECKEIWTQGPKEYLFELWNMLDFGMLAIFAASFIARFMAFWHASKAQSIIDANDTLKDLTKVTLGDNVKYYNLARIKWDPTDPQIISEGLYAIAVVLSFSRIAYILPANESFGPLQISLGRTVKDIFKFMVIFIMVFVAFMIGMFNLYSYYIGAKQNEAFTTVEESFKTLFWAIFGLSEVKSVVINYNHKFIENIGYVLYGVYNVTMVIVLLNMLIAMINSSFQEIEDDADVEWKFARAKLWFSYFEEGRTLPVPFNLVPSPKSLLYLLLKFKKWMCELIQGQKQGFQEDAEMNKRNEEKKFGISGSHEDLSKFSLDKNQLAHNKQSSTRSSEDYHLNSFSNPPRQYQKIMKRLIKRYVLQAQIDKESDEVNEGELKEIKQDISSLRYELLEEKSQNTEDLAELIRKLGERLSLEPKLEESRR
TRPC6 act – mouse TRPC6 channel activators, primary screen, cell-based, HEK293, membrane potential dye; Short transient receptor potential channel 6 (Mus musculus), Q61143; HEK293-TRPC6 membrane potential dye fluorescence; stronger effect = higher value; B-score at 10 µM; 310,000 compounds, 0.13% hits;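 active = B-score of the integrated fluorescence ratio above library mean plus 3 SD, and starting fluorescence ratio within library mean plus 5 SD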;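 note: higher score means more depolarization so channel activation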
TRPC4 agonist – activators of mouse TRPC4 channel, primary screen, Fluo4 calcium, HEK293 TRPC4beta/mu-opioid cells. Short transient receptor potential channel 4 (Mus musculus), Q9QUQ5. Fluo4 calcium fluorescence; stronger effect = higher value. B-score at 10 µM. 310,000 compounds, 0.49% hits;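 active = B-score above 5 SD of library B-scores, and initial fluorescence ratio not above library mean plus 5 SD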;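 note: positive B-score marks a calcium rise read as TRPC4 activation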
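Assay system: HEK293 cells stably co-expressing mouse TRPC4beta and mu-opioid receptor / Timing: Fluo4 dye loading 45 min at room temperature, 110 s recording / Signal: Fluo4 calcium-sensitive dye fluorescence, kinetic, 1 Hz baseline / Read-out: integrated baseline-normalised fluorescence ratio, converted to per-well B score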
TRPC4 sel inh 2 – mouse TRPC4 off-target activity of TRPC6 inhibitors, second screen; shares compounds with TRPC6 inh; HEK293 TRPC4/MOR, membrane potential dye fluorescence; channel activated by saturating DAMGO dose; inhibition, % at 10 µM; 920 compounds, 42% hits; AID 2776;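 active = compounds whose fluorescence signal differed from control wells by over 3 SD, either direction, in both duplicate plates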
TRPC4 spec – mouse TRPC4 modulation by TRPC6 hits, confirmation, selectivity assay for TRPC6 inhibitor project, cell-based, HEK293 TRPC4/mu-opioid, membrane potential dye. membrane potential fluorescence. AID 2777, 2010. activity change, negative = inhibition, % at 10 µM. shares compounds with TRPC6 inh. 920 compounds, 61% hits;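 active = rise or fall in signal beyond 3 SD of buffer-only wells in both replicate plates, either sign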;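 note: integrated kinetic ratio of fluorescence range over baseline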
HEK293 MPD ctr 2-1 – nonspecific membrane potential effects, parental HEK293, confirmation, counter-screen for TRPC6 inhibitor project, cell-based, second counter screen | 920 compounds, 31% hits | signal change vs control, % at 10 µM | AID 2779, 2010 | shares compounds with TRPC6 inh | parental HEK293 membrane potential dye fluorescence; maximal acetylcholine challenge after compound addition;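 active = membrane potential signal moving either way by over 3 SD of the maximum-effect control, in both duplicate plates, meaning non-specific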
HEK293 MPD ctr-1 – membrane potential modulation in parental HEK293, confirmation, counter-screen for TRPC6 inhibitor project, cell-based. shares compounds with TRPC6 inh. parental HEK293 membrane potential dye fluorescence. membrane potential signal change, % at 10 µM. 920 compounds, 60% hits. AID 2780, 2010;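 active = membrane potential signal shifting up or down by more than 3 SD of buffer-only wells, on both duplicate plates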
HEK293 MPD ctr-2 – parental HEK293 membrane potential modulation, confirmation, counter-screen for TRPC6 modulator project, cell-based | shares compounds with TRPC6 inh | membrane potential dye fluorescence | AID 488924, 2010 | membrane potential signal change, % at 10 µM | 2,400 compounds, 51% hits;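 active = membrane potential signal moves up or down beyond 5 SD from buffer-only wells, on both duplicate plates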
HEK293 MPD ctr 2-2 – second check of TRPC6 modulator effects in parental HEK293 cells | 2,400 compounds, 14% hits | AID 488926 | inhibition, % at 10 µM | membrane potential dye fluorescence; after compound, maximal acetylcholine stimulation | shares compounds with TRPC6 inh;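 active = membrane potential signal drops by more than 5 SD from the mean control signal, in both duplicate plates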
TRPC4/MOR mod – TRPC4 modulation by TRPC6 hit compounds, confirmation, selectivity assay for TRPC6 modulator project, cell-based, HEK293 TRPC4/mu-opioid, membrane potential dye, mouse. 2,400 compounds, 69% hits. AID 488927, 2010. membrane potential fluorescence. shares compounds with TRPC6 inh. percent change from control (negative = decrease, positive = increase), % at 10 µM;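 active = membrane potential signal moved up or down beyond 5 SD of buffer control wells, in both duplicate plates, actives on both sides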
TRPC4 ctr inh 2 – mouse TRPC4 off-target activity of TRPC6 modulators, second screen; shares compounds with TRPC6 inh; HEK293 TRPC4/mu-opioid, membrane potential dye fluorescence; stimulated with maximal-effect DAMGO; inhibition, % at 10 µM; 2,400 compounds, 55% hits;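 active = drop in membrane potential signal beyond 5 SD of the control wells in both duplicate plates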;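 note: TRPC4 counter screen for TRPC6 hits run under conditions tuned for TRPC6 not TRPC4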
TRPC6 inh conf – mouse TRPC6 channel inhibitors, confirmation, HEK293 cells, membrane potential dye, duplicate | shares compounds with TRPC6 inh | ACh-evoked depolarization | inhibition, % at 10 µM | 3,300 compounds, 43% hits | AID 488960, 2010;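 active = fluorescence ratio falls more than 5 SD below the full-stimulation control mean, in both duplicate runs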;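 note: integrated fluorescence ratio of peak minus minimum over baseline after agonist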
TRPC6 act conf – mouse TRPC6 channel activators, confirmation, HEK293 cells, membrane potential dye, duplicate | 2,800 compounds, 11% hits | activation, % at 10 µM | shares compounds with TRPC6 inh | HEK293-TRPC6 membrane potential dye fluorescence, FDSS | AID 488961, 2010;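 active = ratio signal rise beyond 5 SD above unstimulated control wells' mean, seen in both duplicate runs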
Numbers stand for hits; - = inactive; . = no result given.

SMILES	TRPC4 potent	TRPC4 block	TRPC6 inh	TRPC6 act	TRPC4 agonist	TRPC6 inh conf	TRPC6 act conf	others
CC(NC(=O)c1ccc(F)cc1)c1ccc2c(c1)CCCC2 (stereo not given)	-	-	-6.12	-	-	-	-	HEK293 MPD ctr-2=-;HEK293 MPD ctr 2-2=-;TRPC4/MOR mod=-;TRPC4 ctr inh 2=-
O=C(ONC1=NCCCCC1)c1cccc([N+](=O)[O-])c1	-	-	-	-	-	.	.
CC(=O)Nc1ccc(C(=O)NCC(c2ccco2)N(C)C)cc1 (stereo not given)	-	-	-	-	-	.	.
Cc1nn2c(NCCCN(C)C)c3c(nc2c1-c1ccccc1)CCCC3	-	-	-6.8	-	-	63%	-	TRPC4 sel inh 2=72%;TRPC4 spec=-19%;HEK293 MPD ctr 2-1=-;HEK293 MPD ctr-1=-296%
c1ccc2[nH]c3cc4ncnc4cc3nc2c1	-	-	-	-	-	.	.
COC(=O)c1ccsc1NC(=O)CN1CCN(Cc2ccc3c(c2)OCO3)CC1	-	-	-6.65	-	-	-	.	TRPC4 sel inh 2=-;TRPC4 spec=19.1%;HEK293 MPD ctr 2-1=389.0%;HEK293 MPD ctr-1=16.3%
Oc1ccc(Cl)cc1Cc1cc(Cl)ccc1O	-	-	-5.1	-	-	66%	-	HEK293 MPD ctr-2=-;HEK293 MPD ctr 2-2=69%;TRPC4/MOR mod=-12%;TRPC4 ctr inh 2=63%
COc1ccc(C(=O)CCC(=O)N2CCN(c3ccc([N+](=O)[O-])cc3)CC2)cc1	-	-	-	-	-	.	.
O=C(O)c1ccc(C(=O)Nc2cccc3ccccc23)c(C(=O)O)c1	-	-	-	-	-	.	.
CN(C)S(=O)(=O)N1CCN(C(=O)c2ccccc2Cl)CC1	-	-	-5	-	-	-	-	HEK293 MPD ctr-2=-;HEK293 MPD ctr 2-2=-;TRPC4/MOR mod=-;TRPC4 ctr inh 2=-
O=[N+]([O-])c1ccc(/C=N/Nc2nc(NCc3ccccc3)nc(N3CCOCC3)n2)cc1	-	-	-	-	-	.	.
CCOC(=O)c1c(NC(=O)c2cnn3c2NC(c2cccc(OC)c2)CC3C(F)(F)F)sc2c1CCCC2 (stereo not given)	-	-	-	-	-	.	.
O=C(CCl)Nc1cccc(Oc2ccccc2)c1	-	-	-	-	-	.	.
CCCn1cnc2cc(NCc3ccc(Br)cc3)ccc21	-	-	-	-	-	.	.
c1ccc(C[C@H]2CNCCN2CCCCC2CCCCC2)cc1	-	-	-6	-	-	-	-	HEK293 MPD ctr-2=-;HEK293 MPD ctr 2-2=-;TRPC4/MOR mod=-;TRPC4 ctr inh 2=48%
Cc1cc(C)cc(NCc2cc3c(cc2[N+](=O)[O-])OCO3)c1	-	-	-	-	-	.	.
Cc1cc(C)nc(NC2=NCC(=O)N2c2cc(Cl)cc(Cl)c2)n1	-	-	-	-	-	.	.
C#CCn1cnc2c(oc3ccccc32)c1=O	-	-	-5	-	-	-	-	HEK293 MPD ctr-2=-;HEK293 MPD ctr 2-2=-;TRPC4/MOR mod=-;TRPC4 ctr inh 2=-
O=C(O)CCCn1cc(NC(=O)c2sc3ccccc3c2Cl)cn1	-	-	-	-	-	.	.
O=C(c1ccccc1)N1CCN(C2C3CC4CC(C3)CC2C4)CC1 (stereo not given)	-	-	-9.55	-	-	-	.	TRPC4 sel inh 2=-;TRPC4 spec=2.6%;HEK293 MPD ctr 2-1=-;HEK293 MPD ctr-1=6.7%
O=C(CNCCC1=CCCCC1)Nc1ccc(N2CCCCCC2)cc1	-	-	-7.23	-	-	-	-	TRPC4 sel inh 2=70.0%;TRPC4 spec=-11.9%;HEK293 MPD ctr 2-1=-;HEK293 MPD ctr-1=-152.0%
Cc1ccc([N+](=O)[O-])cc1S(=O)(=O)NCCc1c(C)[nH]c2c(C)cccc12	-	-	-	-	-	.	.
CCn1cnc2cc(NCc3ccc(Cl)cc3)ccc21	-	-	-5.6	-	-	48%	-	HEK293 MPD ctr-2=-;HEK293 MPD ctr 2-2=-;TRPC4/MOR mod=-;TRPC4 ctr inh 2=40%
Cc1cc(NC(=O)CSc2nnc(C)n2C)no1	-	-	-	-	-	.	.
COc1ccc(C2C3=C(CC(C)(C)CC3=O)Oc3ncn(Cc4ccco4)c(=N)c32)cc1 (stereo not given)	-	-	-6	-	-	-	.	HEK293 MPD ctr-2=110%;HEK293 MPD ctr 2-2=-;TRPC4/MOR mod=-;TRPC4 ctr inh 2=44%
COc1ccc(NC(=S)N2CCCC(c3nc4ccc(C)cc4[nH]3)C2)cc1 (stereo not given)	-	-	-6.5	-	-	-	-	HEK293 MPD ctr-2=-;HEK293 MPD ctr 2-2=-;TRPC4/MOR mod=-;TRPC4 ctr inh 2=-
Cc1ccc(/C=C2\SC(=S)N(CCCC(=O)Nc3ccccc3C(=O)O)C2=O)cc1	-	-	-	-	-	.	.
Cc1ccc(Nc2nc(N)c3ccccc3n2)cc1C	-	-	-12	-	-	66%	-	HEK293 MPD ctr-2=-94%;HEK293 MPD ctr 2-2=65%;TRPC4/MOR mod=-36%;TRPC4 ctr inh 2=78%
CC(/C=N/n1c(-c2n[nH]c3c2CCC3)n[nH]c1=S)=C\c1ccco1	-	-	-8.4	-	-	70%	-	TRPC4 sel inh 2=-;TRPC4 spec=-;HEK293 MPD ctr 2-1=-11%;HEK293 MPD ctr-1=-

Bioassay records from PubChem BioAssay.
